Data on 2 molecules can be found in ChEMBL document CHEMBL4376844, “A Novel Decalin-Based Bicyclic Scaffold for FKBP51-Selective Ligands” (J Med Chem, 2020).

Active and inactive are the calls of the source. The rule behind the calls is not given here.

Data set [1] deals with KB. Nature of the data set: Induction of apoptosis in human KB/HeLa cells overexpressing FKBP51 assessed as early apoptotic cells at 12 uM incubated for 40 hrs by AnnexinV-FITC and propidium iodide staining based flow cytometry analysis (reference value: 3.5%). The class given is functional. A general note: In flow cytometry, cells or beads pass a laser one at a time.
Data set [2] has as its system KB. Description: Induction of apoptosis in human KB/HeLa cells overexpressing FKBP51 assessed as viable cells at 12 uM incubated for 40 hrs by AnnexinV-FITC and propidium iodide staining based flow cytometry analysis (reference value: 87.7%). The format is functional. Conditions: read-out: Activity.
The subject of data set [3] is KB. Description: Cytotoxicity against human KB/HeLa cells overexpressing FKBP51 assessed as induction of cell death by measuring hypodiploid cells at 20 uM incubated for 72 hrs by propidium iodide based flow cytometry analysis (reference value: 4.7%). The format is functional.
Data set [4] has as its system KB. Nature of the data set: Cytotoxicity against human KB/HeLa cells overexpressing FKBP51 assessed as induction of cell death by measuring hypodiploid cells at 6 uM incubated for 72 hrs by propidium iodide based flow cytometry analysis (reference value: 4.7%). The format is functional.
Data set [5] concerns KB. Nature of the data set: Cytotoxicity against human KB/HeLa cells overexpressing FKBP51 assessed as induction of cell death by measuring hypodiploid cells at 1 uM incubated for 72 hrs by propidium iodide based flow cytometry analysis (reference value: 4.7%). The format is functional.
Data set [6] has as its target T1, Peptidyl-prolyl cis-trans isomerase FKBP5 (Homo sapiens, UniProt Q13451).
T1 sequence (Q13451 whole entry): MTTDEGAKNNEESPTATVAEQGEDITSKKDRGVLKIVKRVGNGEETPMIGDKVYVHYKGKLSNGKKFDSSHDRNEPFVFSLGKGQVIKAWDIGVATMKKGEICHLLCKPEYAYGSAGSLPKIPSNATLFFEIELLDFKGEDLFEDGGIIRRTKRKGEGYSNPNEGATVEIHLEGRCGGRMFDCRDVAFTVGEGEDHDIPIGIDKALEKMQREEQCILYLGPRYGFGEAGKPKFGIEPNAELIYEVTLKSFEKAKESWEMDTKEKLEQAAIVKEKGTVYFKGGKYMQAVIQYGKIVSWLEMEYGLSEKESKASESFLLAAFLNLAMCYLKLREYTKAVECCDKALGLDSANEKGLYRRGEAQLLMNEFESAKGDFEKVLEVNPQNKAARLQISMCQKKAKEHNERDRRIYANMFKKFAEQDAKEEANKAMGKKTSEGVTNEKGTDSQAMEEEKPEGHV
Nature of the data set: Inhibition of human full length N-terminal His-tagged/C-terminal FLAG tagged FKBP51 expressed in Escherichia coli BL21 (DE3) cells incubated for 30 mins by competitive fluorescence polarization assay.

For data set [7], the target named is T2, Peptidyl-prolyl cis-trans isomerase FKBP4 (Homo sapiens, UniProt Q02790).
T2 sequence (Q02790 whole entry): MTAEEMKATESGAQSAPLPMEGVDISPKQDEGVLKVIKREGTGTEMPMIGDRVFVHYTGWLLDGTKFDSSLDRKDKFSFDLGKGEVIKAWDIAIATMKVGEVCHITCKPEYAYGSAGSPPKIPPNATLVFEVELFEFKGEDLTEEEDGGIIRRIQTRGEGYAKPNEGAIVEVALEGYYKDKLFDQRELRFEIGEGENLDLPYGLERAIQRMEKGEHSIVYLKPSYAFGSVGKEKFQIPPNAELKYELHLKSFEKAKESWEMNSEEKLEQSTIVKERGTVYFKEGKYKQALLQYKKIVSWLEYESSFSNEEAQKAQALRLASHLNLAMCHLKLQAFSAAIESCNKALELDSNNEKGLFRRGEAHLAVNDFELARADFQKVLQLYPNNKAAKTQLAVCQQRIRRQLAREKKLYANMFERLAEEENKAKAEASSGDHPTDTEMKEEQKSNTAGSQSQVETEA
Description: Inhibition of human full length N-terminal His-tagged/C-terminal FLAG tagged FKBP52 expressed in Escherichia coli BL21 (DE3) cells incubated for 30 mins by competitive fluorescence polarization assay. The settings on record: 0.5 h. (Polarisation of emitted light reports the rotation of a fluorescent probe.)

Data set [8] has as its system KB. Nature of the data set: Cytotoxicity against human KB/HeLa cells overexpressing FKBP51 assessed as induction of cell death by measuring hypodiploid cells at 60 uM incubated for 72 hrs by propidium iodide based flow cytometry analysis (reference value: 4.7%). The format is functional.
For data set [9], the system named is KB. Description: Induction of apoptosis in human KB/HeLa cells overexpressing FKBP51 assessed as late apoptotic cells at 12 uM incubated for 40 hrs by AnnexinV-FITC and propidium iodide staining based flow cytometry analysis (reference value: 3.4%). The format is functional.
For data set [10], the system named is KB. Nature of the data set: Induction of apoptosis in human KB/HeLa cells overexpressing FKBP51 assessed as necrotic cells at 12 uM incubated for 40 hrs by AnnexinV-FITC and propidium iodide staining based flow cytometry analysis (reference value: 5.4%). The format is functional.
Data set [11] relates to KB. Nature of the data set: Induction of apoptosis in human KB/HeLa cells overexpressing FKBP51 assessed as viable cells at 25 uM incubated for 40 hrs by AnnexinV-FITC and propidium iodide staining based flow cytometry analysis (reference value: 87.7%). The format is functional. Conditions: read-out: Activity.
For data set [12], the system named is KB. Description: Induction of apoptosis in human KB/HeLa cells overexpressing FKBP51 assessed as early apoptotic cells at 25 uM incubated for 40 hrs by AnnexinV-FITC and propidium iodide staining based flow cytometry analysis (reference value: 3.5%). The class given is functional.
In data set [13] the test system is KB. Nature of the data set: Induction of apoptosis in human KB/HeLa cells overexpressing FKBP51 assessed as late apoptotic cells at 25 uM incubated for 40 hrs by AnnexinV-FITC and propidium iodide staining based flow cytometry analysis (reference value: 3.4%). The class given is functional.
The subject of data set [14] is KB. Nature of the data set: Induction of apoptosis in human KB/HeLa cells overexpressing FKBP51 assessed as necrotic cells at 25 uM incubated for 40 hrs by AnnexinV-FITC and propidium iodide staining based flow cytometry analysis (reference value: 5.4%). The class given is functional.
In data set [15] the test system is KB. Nature of the data set: Induction of apoptosis in human KB/HeLa cells overexpressing FKBP51 assessed as viable cells at 50 uM incubated for 40 hrs by AnnexinV-FITC and propidium iodide staining based flow cytometry analysis (reference value: 87.7%). The class given is functional. The settings on record: read-out: Activity.
Data set [16] deals with KB. Description: Induction of apoptosis in human KB/HeLa cells overexpressing FKBP51 assessed as early apoptotic cells at 50 uM incubated for 40 hrs by AnnexinV-FITC and propidium iodide staining based flow cytometry analysis (reference value: 3.5%). The class given is functional.
Data set [17] relates to KB. Description: Induction of apoptosis in human KB/HeLa cells overexpressing FKBP51 assessed as late apoptotic cells at 50 uM incubated for 40 hrs by AnnexinV-FITC and propidium iodide staining based flow cytometry analysis (reference value: 3.4%). The class given is functional.
Data set [18] has as its system KB. Nature of the data set: Induction of apoptosis in human KB/HeLa cells overexpressing FKBP51 assessed as necrotic cells at 50 uM incubated for 40 hrs by AnnexinV-FITC and propidium iodide staining based flow cytometry analysis (reference value: 5.4%). The class given is functional.
Data set [19] deals with KB. Description: Cytotoxicity against human KB/HeLa cells overexpressing FKBP51 assessed as induction of cell death incubated for 72 hrs by propidium iodide based flow cytometry analysis. The format is functional. In short, it runs like this: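 KB cells exposed to a range of compound doses for 72 h. 1×10^5 cells washed in PBS, then permeabilized in 0.1% sodium citrate, 0.1% Triton X-100 and 50 µg/mL propidium iodide for 30 min at 4°C in the dark. Nuclear DNA content read by flow cytometry on a log scale with debris gated out by forward scatter; % hypodiploid nuclei taken as dead cells. Four experiments, each in triplicate.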

Data set [20] deals with KB. Nature of the data set: Induction of apoptosis in human KB/HeLa cells overexpressing FKBP51 assessed as increase in early apoptotic cells incubated for 40 hrs by annexin V and propidium iodide based flow cytometry analysis. The format is functional, cell-based.
In the next data set the test system is HeLa. Nature of the data set: Induction of apoptosis in human HeLa cells expressing low leves of FKBP51 at 50 uM incubated for 40 hrs by AnnexinV-FITC and propidium iodide staining based flow cytometry analysis. The format is functional, cell-based.
Data set [21] has as its system KB. Nature of the data set: Induction of apoptosis in human KB/HeLa cells overexpressing FKBP51 assessed as viable cells at 1 uM incubated for 40 hrs by AnnexinV-FITC and propidium iodide staining based flow cytometry analysis (reference value: 87.7%). The class given is functional. The settings on record: read-out: Activity.
In data set [22] the test system is KB. Nature of the data set: Induction of apoptosis in human KB/HeLa cells overexpressing FKBP51 assessed as early apoptotic cells at 1 uM incubated for 40 hrs by AnnexinV-FITC and propidium iodide staining based flow cytometry analysis (reference value: 3.5%). The format is functional.
Data set [23] has as its system KB. Description: Induction of apoptosis in human KB/HeLa cells overexpressing FKBP51 assessed as late apoptotic cells at 1 uM incubated for 40 hrs by AnnexinV-FITC and propidium iodide staining based flow cytometry analysis (reference value: 3.4%). The format is functional.
Data set [24] relates to KB. Description: Induction of apoptosis in human KB/HeLa cells overexpressing FKBP51 assessed as necrotic cells at 1 uM incubated for 40 hrs by AnnexinV-FITC and propidium iodide staining based flow cytometry analysis (reference value: 5.4%). The format is functional.

On to `COc1ccc(CCC(OC(=O)C2CCCCN2C(=O)[C@@H]2C[C@@H](O)[C@@H](O)[C@@H]3CCCC[C@H]32)c2cccc(OCCN3CCOCC3)c2)cc1OC` (single isomer, unassigned), for which the Activity in the data set with KB [1] is listed as 10.1%; with KB [3] it was 15.3%; in the data set on KB [4], 11.6%; in the data set with KB [5], 5.6%; in the data set on KB [8], 26.1%; with KB [9] it was 6.6%. Moreover, the Activity in the data set on KB [10] is 9.6%; with KB [12], 11.1%; in the data set on KB [13], 9.6%; in the data set with KB [14], 6.8%; in the data set with KB [16], 21.7%; in the data set on KB [17], 11.4%. For the same molecule, the Activity is 8.1% in the data set with KB [18], “Dose-dependent effect” in the data set with KB [19] and “Dose-dependent effect” with KB [20]. In addition, the viability at 12 µM in the data set with KB [2] came out at 73.7%. Moreover, the Ki (usually the dissociation constant of the complex between target and ligand, obtained from inhibition or displacement) in [6] came to 280 nM. Also, in data set [7], the “inhibition (INH)” value is listed as “Not Active”. The viability at 25 µM in the data set on KB [11] worked out at 72.5%. In addition, in the data set with KB [15], the viability at 50 µM came to 58.9%. In addition, the result in the data set with HeLa was Active.
With `COc1ccc(CC[C@@H](OC(=O)[C@@H]2CCCCN2C(=O)[C@H](c2cc(OC)c(OC)c(OC)c2)C2CCCCC2)c2cccc(OCC(=O)O)c2)cc1OC`, the viability at 1 µM in the data set with KB [21] turned out to be 65.1%. Also, the Activity in the data set on KB [22] is 20.2%; in the data set with KB [23] it was 12.6%; in the data set on KB [24], 2.1%.
